Experiment [1] concerns the target T1, Phosphatidylinositol 4,5-bisphosphate 3-kinase catalytic subunit delta isoform (Homo sapiens, UniProt O00329).
T1 sequence (O00329 whole entry): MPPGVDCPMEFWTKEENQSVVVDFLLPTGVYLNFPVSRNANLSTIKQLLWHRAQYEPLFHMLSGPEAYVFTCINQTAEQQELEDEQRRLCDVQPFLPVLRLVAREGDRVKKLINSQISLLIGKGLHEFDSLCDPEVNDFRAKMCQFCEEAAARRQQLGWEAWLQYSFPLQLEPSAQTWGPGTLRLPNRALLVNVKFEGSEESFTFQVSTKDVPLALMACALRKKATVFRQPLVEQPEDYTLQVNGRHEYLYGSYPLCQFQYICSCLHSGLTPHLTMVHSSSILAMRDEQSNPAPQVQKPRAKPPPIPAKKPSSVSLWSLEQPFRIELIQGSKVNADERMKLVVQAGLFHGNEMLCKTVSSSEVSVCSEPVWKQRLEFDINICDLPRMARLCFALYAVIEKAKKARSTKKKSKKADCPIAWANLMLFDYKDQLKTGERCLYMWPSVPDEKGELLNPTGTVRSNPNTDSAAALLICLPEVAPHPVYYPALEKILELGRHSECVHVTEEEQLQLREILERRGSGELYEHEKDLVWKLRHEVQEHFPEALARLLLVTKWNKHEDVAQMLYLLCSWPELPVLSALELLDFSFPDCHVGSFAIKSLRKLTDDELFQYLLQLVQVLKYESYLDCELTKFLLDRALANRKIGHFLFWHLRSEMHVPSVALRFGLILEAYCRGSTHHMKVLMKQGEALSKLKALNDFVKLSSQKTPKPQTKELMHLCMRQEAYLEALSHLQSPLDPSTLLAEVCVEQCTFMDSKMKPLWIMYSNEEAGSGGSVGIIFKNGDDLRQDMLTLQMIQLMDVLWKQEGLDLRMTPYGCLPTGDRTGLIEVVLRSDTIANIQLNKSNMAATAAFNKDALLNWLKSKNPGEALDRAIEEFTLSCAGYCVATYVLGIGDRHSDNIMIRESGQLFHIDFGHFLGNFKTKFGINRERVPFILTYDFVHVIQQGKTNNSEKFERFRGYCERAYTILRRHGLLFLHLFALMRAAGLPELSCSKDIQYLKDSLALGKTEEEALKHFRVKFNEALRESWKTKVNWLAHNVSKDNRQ
In words: Inhibition of PI3Kdelta (unknown origin) using diC8 PIP2 as substrate after 120 mins by ADP-glo assay. The procedure, abridged: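 Delta isoform reacted 120 min in glycine-NaOH pH 8.5 buffer (50 mM KCl, 2.5 mM MgCl2, 1 mM DTT, 0.05% CHAPS) with 0.01 mM ATP and 0.05 mM diC8 PIP2; ADP formed detected by ADP-Glo (40 min) plus detection buffer (40 min) luminescence. Dundee profiling centre.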

Experiment [2] has as its target Phosphatidylinositol 4,5-bisphosphate 3-kinase catalytic subunit beta isoform (Homo sapiens, UniProt P42338). As to the kind of experiment: Inhibition of PI3Kbeta (unknown origin) using diC8 PIP2 as substrate after 60 mins by ADP-glo assay. Background: ADP-Glo first removes unused ATP, then detects ADP through luciferase.
Experiment [3] deals with Phosphatidylinositol 4,5-bisphosphate 3-kinase catalytic subunit alpha isoform (Homo sapiens, UniProt P42336). As to the kind of experiment: Inhibition of PI3Kalpha (unknown origin) using diC8 PIP2 as substrate after 80 mins by ADP-glo assay.
Chain of Phosphatidylinositol 4,5-bisphosphate 3-kinase catalytic subunit alpha isoform (P42336 whole entry, canonical isoform): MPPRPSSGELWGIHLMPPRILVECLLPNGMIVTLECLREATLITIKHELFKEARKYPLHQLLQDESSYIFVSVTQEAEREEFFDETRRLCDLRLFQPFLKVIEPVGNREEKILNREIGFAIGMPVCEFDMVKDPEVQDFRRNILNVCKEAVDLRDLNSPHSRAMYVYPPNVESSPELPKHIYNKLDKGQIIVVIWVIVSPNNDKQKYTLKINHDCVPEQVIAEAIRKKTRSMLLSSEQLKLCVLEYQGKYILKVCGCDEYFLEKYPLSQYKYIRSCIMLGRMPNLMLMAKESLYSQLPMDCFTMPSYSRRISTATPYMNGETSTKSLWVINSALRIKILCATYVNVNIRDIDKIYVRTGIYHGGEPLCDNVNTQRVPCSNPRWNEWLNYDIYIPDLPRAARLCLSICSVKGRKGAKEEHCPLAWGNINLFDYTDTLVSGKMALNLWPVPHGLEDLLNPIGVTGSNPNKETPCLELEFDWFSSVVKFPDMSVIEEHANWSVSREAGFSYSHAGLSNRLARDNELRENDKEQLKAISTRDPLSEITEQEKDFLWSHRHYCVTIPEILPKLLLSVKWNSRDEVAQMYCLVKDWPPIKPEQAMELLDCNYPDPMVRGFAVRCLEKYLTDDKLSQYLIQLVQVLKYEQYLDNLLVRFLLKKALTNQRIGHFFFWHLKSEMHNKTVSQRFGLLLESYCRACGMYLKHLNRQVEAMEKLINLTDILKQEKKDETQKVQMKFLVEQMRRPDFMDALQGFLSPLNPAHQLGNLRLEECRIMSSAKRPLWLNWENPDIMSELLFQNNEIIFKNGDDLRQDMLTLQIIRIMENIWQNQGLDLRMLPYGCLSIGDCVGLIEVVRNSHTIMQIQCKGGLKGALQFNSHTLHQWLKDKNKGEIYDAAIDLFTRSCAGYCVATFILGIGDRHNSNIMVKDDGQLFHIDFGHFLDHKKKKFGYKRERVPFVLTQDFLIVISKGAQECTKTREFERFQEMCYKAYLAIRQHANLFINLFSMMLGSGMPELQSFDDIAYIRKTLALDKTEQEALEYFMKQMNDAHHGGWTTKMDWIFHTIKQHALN

Consider 8 molecules from BindingDB's records for doi:10.1016/j.ejmech.2016.07.006 (Csir-Indian Institute of Integrative Medicine, 2016).

The structures appear in SMILES notation. pIC50: −log10 of the molar value.

Chain of Phosphatidylinositol 4,5-bisphosphate 3-kinase catalytic subunit beta isoform (P42338 whole entry, canonical isoform): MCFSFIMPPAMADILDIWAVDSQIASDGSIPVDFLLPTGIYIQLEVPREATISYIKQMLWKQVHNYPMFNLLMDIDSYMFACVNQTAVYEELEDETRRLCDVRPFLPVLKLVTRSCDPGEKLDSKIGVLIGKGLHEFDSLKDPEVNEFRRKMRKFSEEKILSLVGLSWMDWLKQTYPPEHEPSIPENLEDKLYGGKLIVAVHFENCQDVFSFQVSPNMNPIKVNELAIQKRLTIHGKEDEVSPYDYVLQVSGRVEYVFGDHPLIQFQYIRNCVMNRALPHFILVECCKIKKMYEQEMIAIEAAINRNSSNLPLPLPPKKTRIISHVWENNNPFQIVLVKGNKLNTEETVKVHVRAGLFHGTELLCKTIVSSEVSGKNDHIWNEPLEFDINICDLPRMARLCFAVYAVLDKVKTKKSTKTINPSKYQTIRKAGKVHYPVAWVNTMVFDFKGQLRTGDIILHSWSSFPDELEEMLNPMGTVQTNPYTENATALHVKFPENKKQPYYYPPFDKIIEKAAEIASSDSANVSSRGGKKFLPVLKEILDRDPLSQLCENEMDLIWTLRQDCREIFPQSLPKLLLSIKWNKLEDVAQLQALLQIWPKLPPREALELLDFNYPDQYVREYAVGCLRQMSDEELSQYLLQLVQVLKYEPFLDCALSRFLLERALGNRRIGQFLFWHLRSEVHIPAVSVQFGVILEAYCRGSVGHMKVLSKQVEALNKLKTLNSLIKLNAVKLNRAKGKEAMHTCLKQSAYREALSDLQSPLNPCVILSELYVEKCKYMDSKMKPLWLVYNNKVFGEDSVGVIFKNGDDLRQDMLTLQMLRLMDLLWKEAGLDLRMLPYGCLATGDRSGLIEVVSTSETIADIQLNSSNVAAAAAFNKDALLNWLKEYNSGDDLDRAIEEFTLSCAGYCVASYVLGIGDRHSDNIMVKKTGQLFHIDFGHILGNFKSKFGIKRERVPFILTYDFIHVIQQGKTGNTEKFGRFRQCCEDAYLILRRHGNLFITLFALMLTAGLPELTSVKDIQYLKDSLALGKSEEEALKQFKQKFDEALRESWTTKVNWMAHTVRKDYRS

With `N#CCc1ccc(Nc2ncnc3ccc(-c4ccc5c(c4)OCO5)cc23)cc1`, the pIC50 in experiment [1] and in experiment [2] was below 5.00 each time.

Take `N#CCc1ccc(Nc2ncnc3ccc(-c4cncc5ccccc45)cc23)cc1`: in experiment [2], the pIC50 was below 4.70.

Turning to `N#CCc1ccc(Nc2ncnc3ccc(-c4ccc5c(c4)OCCO5)cc23)cc1`, the pIC50 in experiment [1] and in experiment [2] was below 5.00 throughout.

`N#CCc1ccc(Nc2ncnc3ccc(-c4cccc([N+](=O)[O-])c4)cc23)cc1`: the pIC50 in experiment [1] and in experiment [2] was below 5.00 in each case.

In the case of `N#CCc1ccc(Nc2ncnc3ccc(-c4ccncc4)cc23)cc1`, the pIC50 in experiment [1] and in experiment [2] was below 5.00 throughout.

As to `CC(=O)c1ccc(-c2ccc3ncnc(Nc4ccc(CC#N)cc4)c3c2)cc1`, the pIC50 in experiment [1] and in experiment [2] was below 5.00 in each case.

Consider `C=Cc1ccc(-c2ccc3ncnc(Nc4ccc(CC#N)cc4)c3c2)cc1`, for which the pIC50 in experiment [3], in experiment [1] and in experiment [2] was below 5.00 throughout.

Regarding `N#CCc1ccc(Nc2ncnc3ccc(-c4ccc5[nH]ccc5c4)cc23)cc1`, the pIC50 in experiment [1] and in experiment [2] was below 5.00 in each case.

One may read the pIC50 as the IC50 on a negative log10 scale, so that one unit is a factor of ten. The low end stands for a high IC50, the high end for a low IC50.
